How the values were obtained:
[1] = Half life in mouse liver microsomes
[2] = Half life in human liver microsomes
[3] = target: T1, Metabotropic glutamate receptor 5 (Homo sapiens, UniProt P41594); test: Negative allosteric modulation of human mGluR5 expressed in HEK293 cells assessed as calcium mobilization by FLIPR assay; format: functional, cell-based
Target sequence in this assay (P41594 whole entry): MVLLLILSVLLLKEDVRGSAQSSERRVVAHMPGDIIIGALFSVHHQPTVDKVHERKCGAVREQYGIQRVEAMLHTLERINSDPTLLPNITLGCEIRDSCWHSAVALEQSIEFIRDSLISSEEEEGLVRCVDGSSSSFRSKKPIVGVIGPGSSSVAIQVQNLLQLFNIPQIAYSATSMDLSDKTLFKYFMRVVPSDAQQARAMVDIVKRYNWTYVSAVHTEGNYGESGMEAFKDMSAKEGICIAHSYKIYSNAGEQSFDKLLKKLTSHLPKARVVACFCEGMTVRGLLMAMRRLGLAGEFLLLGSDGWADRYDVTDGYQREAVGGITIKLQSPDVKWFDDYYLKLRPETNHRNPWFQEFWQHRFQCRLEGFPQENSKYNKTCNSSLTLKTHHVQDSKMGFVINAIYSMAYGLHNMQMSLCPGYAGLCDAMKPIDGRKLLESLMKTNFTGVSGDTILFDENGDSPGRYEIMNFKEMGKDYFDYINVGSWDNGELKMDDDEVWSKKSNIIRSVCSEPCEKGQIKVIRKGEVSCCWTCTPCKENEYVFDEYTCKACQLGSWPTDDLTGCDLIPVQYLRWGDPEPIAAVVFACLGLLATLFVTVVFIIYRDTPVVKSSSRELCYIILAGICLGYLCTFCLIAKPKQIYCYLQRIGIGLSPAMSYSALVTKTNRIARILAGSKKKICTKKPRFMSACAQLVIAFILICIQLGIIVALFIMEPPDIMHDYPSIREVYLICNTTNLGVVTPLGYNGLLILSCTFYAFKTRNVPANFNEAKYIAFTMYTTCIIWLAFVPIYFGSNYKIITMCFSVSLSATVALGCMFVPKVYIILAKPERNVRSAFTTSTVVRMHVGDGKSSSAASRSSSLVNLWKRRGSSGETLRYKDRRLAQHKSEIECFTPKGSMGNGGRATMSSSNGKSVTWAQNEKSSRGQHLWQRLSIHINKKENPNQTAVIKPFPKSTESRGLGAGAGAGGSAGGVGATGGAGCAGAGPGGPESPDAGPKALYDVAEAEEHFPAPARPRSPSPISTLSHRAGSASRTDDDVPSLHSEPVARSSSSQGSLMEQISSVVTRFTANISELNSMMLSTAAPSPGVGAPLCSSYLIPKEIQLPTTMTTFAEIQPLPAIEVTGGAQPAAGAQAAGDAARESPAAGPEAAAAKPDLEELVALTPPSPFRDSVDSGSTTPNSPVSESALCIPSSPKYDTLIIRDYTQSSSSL

[4] = Half life in rat liver microsomes
Mus musculus = test: Antidepressant activity in ICR mouse assessed as decrease in immobility time at 10 mg/kg, po administered 1 hr before test measured for 4 mins following training for 2 mins by forced swimming test; format: functional; parameters: scale not given: the % may be the effect or the level left
Procedure, shortened: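 Mouse forced swim test: ICR mice dosed orally 1 h before testing; 2 min training, then immobility duration recorded over 4 min. Activity expressed as % decrease in immobility duration. Mean ± SEM, n = 8; Dunnett's multiple comparisons after one-way ANOVA (p < 0.05).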

[5] = target: T1, Metabotropic glutamate receptor 5; test: Negative allosteric modulation of human mGluR5 expressed in HEK293 cells assessed as calcium mobilization at 2 uM by FLIPR assay; format: functional, cell-based
Target sequence in this assay (P41594 21-1212 limits assumed): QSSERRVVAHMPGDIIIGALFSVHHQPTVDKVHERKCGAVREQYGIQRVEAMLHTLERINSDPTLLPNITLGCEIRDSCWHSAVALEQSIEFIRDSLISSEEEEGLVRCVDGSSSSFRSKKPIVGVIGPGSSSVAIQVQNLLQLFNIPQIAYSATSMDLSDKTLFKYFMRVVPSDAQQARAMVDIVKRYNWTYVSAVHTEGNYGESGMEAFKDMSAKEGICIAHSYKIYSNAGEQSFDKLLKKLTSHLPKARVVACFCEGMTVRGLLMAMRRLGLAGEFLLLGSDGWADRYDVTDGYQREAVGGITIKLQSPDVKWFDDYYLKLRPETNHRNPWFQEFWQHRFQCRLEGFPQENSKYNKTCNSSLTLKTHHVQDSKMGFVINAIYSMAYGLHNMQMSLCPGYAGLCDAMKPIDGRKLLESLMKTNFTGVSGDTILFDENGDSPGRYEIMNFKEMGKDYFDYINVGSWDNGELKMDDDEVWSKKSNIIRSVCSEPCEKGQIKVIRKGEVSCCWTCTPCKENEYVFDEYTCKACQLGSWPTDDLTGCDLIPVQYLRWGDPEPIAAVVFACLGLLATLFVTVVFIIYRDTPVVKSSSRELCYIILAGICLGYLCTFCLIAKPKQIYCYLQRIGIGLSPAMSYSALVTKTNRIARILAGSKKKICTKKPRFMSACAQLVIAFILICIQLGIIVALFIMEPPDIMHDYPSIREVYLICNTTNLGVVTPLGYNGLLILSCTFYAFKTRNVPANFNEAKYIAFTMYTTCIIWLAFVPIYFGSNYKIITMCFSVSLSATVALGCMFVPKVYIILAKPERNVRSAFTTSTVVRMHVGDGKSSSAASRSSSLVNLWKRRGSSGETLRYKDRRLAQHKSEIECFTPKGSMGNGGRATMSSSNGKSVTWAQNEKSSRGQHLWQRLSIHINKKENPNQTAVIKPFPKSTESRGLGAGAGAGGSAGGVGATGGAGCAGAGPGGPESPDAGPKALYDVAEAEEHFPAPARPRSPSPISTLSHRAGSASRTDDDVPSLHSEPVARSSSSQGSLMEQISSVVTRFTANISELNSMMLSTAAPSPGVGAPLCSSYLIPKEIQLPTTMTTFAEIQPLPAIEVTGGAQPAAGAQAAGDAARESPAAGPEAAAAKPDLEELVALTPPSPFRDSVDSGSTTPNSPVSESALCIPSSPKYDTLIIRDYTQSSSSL

[6] = target: T1, Metabotropic glutamate receptor 5; test: Negative allosteric modulation of human mGluR5 expressed in HEK293 cells assessed as calcium mobilization at 1 uM by FLIPR assay; format: functional, cell-based
Target sequence in this assay (P41594 21-1212 limits assumed): as above

Structure (SMILES): Cc1nc(NC(=O)c2nc(C)n(-c3ccc(F)cc3)c2C)ccc1F
- half-life ([1]; liver microsomes): 86 min
- half-life ([2]; liver microsomes): 60 min
- IC50 [3]: 139 nM
- half-life ([4]; liver microsomes): 44 min

Structure (SMILES): Cc1cnc(NC(=O)c2nn(C)c(-c3ccc(F)cc3)c2C)s1
- IC50 [3]: 2700 nM

Structure (SMILES): Cc1c(C(=O)Nc2ccnc(Cl)c2)nn(C)c1-c1ccc(F)cc1
- Activity (Mus musculus): 39.1%
- half-life ([1]; microsomes): > 300 min
- half-life ([2]; microsomes): > 300 min
- IC50 [3]: 56.3 nM
- half-life ([4]; microsomes): 161 min

Structure (SMILES): Cc1c(C(=O)Nc2cc(Cl)ccn2)nn(C)c1-c1ccc(F)cc1
- half-life ([1]; microsomes): 24 min
- half-life ([2]; microsomes): 126 min
- IC50 [3]: 195 nM
- half-life ([4]; microsomes): 143 min

Structure (SMILES): Cc1cccc(NC(=O)c2nc(C)n(-c3ccc(F)c(Cl)c3)c2C)n1
- half-life ([1]; microsomes): 70 min
- half-life ([2]; microsomes): 76 min
- IC50 [3]: 14.5 nM
- half-life ([4]; microsomes): 87 min

Structure (SMILES): Cc1cccc(NC(=O)c2nn(C)c3c2CCCC3)n1
- IC50 [3]: 27 nM

Structure (SMILES): O=C(Nc1cc(Cl)ccc1O)c1noc2c1CCC2
- IC50 [3]: 373 nM

Structure (SMILES): Cc1cccc(NC(=O)c2nn(C)c(-c3cccc(Cl)c3)c2C)n1
- half-life ([1]; microsomes): 32 min
- half-life ([2]; microsomes): 120 min
- IC50 [3]: 4.7 nM
- half-life ([4]; microsomes): 55 min

Structure (SMILES): Cc1nc(C(=O)Nc2ccnc(Cl)c2)c(C)n1-c1ccc(F)cc1
- half-life ([1]; microsomes): 300 min
- half-life ([2]; microsomes): 225 min
- IC50 [3]: 62 nM
- half-life ([4]; microsomes): 94 min

Structure (SMILES): Cc1cccc(NC(=O)c2nn(C)c(-c3ccc(N(C)C)cc3)c2C)n1
- IC50 [3]: 645 nM

Structure (SMILES): CCCc1c(C(=O)Nc2cccc(C)n2)nn(C)c1-c1ccccc1
- inhibition [5]: 37%

Structure (SMILES): Cc1cccc(NC(=O)c2nc(C)n(-c3ccc(Cl)c(Cl)c3)c2C)n1
- Activity (Mus musculus): 85.2%
- half-life ([1]; liver microsomes): 93 min
- half-life ([2]; liver microsomes): 122 min
- IC50 [3]: 5.8 nM
- half-life ([4]; liver microsomes): 134 min

Structure (SMILES): Cc1nc(C(=O)Nc2cccc(F)n2)c(C)n1-c1ccc(F)cc1
- half-life ([1]; liver microsomes): 37 min
- half-life ([2]; liver microsomes): 96 min
- IC50 [3]: 24.2 nM
- half-life ([4]; liver microsomes): 68 min

Structure (SMILES): Cc1cccc(NC(=O)c2c3c(nn2C)CCCC3)n1
- IC50 [3]: > 1000 nM

Structure (SMILES): Cc1cccc(NC(=O)c2nn(C)c(OCC3CCCCC3)c2C)n1
- IC50 [3]: 1300 nM

Structure (SMILES): Cc1cccc(NC(=O)c2nn(C)c(OC3CCCCC3)c2C)n1
- IC50 [3]: 92 nM

Structure (SMILES): COc1ccc(-n2c(C)nc(C(=O)Nc3cccc(C)n3)c2C)cc1
- IC50 [3]: 147 nM

Structure (SMILES): Cc1cccc(NC(=O)c2nn(C)c(OC3CCOCC3)c2C)n1
- inhibition [6]: 11.6%

Structure (SMILES): Cc1ccc(NC(=O)c2nn(C)c(-c3ccc(F)cc3)c2C)nc1
- half-life ([1]; liver microsomes): 13 min
- half-life ([2]; liver microsomes): 26 min
- IC50 [3]: 90.8 nM
- half-life ([4]; liver microsomes): 67 min

Structure (SMILES): Cc1cc(NC(=O)c2nn(C)c(-c3ccc(F)cc3)c2C)ccn1
- half-life ([1]; microsomes): 84 min
- half-life ([2]; microsomes): 77 min
- IC50 [3]: 94.5 nM
- half-life ([4]; microsomes): 76 min

Structure (SMILES): Cc1nc(C(=O)Nc2ccc(F)cn2)c(C)n1-c1ccc(F)cc1
- half-life ([1]; microsomes): 32 min
- half-life ([2]; microsomes): > 300 min
- IC50 [3]: 88.3 nM
- half-life ([4]; microsomes): 110 min

Structure (SMILES): Cc1cccc(NC(=O)c2nc(C)n(-c3ccc(C(F)(F)F)cc3)c2C)n1
- half-life ([1]; microsomes): > 300 min
- half-life ([2]; microsomes): > 300 min
- IC50 [3]: 46.2 nM
- half-life ([4]; microsomes): > 300 min

Structure (SMILES): Cc1cccc(NC(=O)c2nn(C)c(OCc3ccc(F)cc3)c2C)n1
- IC50 [3]: 911 nM

Structure (SMILES): Cc1cccc(NC(=O)c2nn(C)c(OC3CCN(C)CC3)c2C)n1
- inhibition [6]: -7.7%

Structure (SMILES): COc1ccc(-c2c(C)c(C(=O)Nc3cccc(C)n3)nn2C)cc1
- Activity (Mus musculus): 14.4%
- half-life ([1]; liver microsomes): 71 min
- half-life ([2]; liver microsomes): > 300 min
- IC50 [3]: 17 nM
- half-life ([4]; liver microsomes): 95 min

Structure (SMILES): Cc1c(C(=O)Nc2ccc(F)cn2)nn(C)c1-c1ccc(F)cc1
- Activity (Mus musculus): 36.8%
- half-life ([1]; microsomes): 39 min
- half-life ([2]; microsomes): > 300 min
- IC50 [3]: 10.3 nM
- half-life ([4]; microsomes): > 300 min

Structure (SMILES): Cc1nc(C#Cc2cccnc2)cs1
- Activity (Mus musculus): 14%

Structure (SMILES): Cc1ccnc(NC(=O)c2nn(C)c(-c3ccc(F)cc3)c2C)c1
- half-life ([1]; microsomes): 10 min
- half-life ([2]; microsomes): 91 min
- IC50 [3]: 82.3 nM
- half-life ([4]; microsomes): 119 min

Structure (SMILES): Cc1cccc(NC(=O)c2nn(C)c(-c3ccc(F)c(F)c3)c2C)n1
- Activity (Mus musculus): 58.8%
- half-life ([1]; microsomes): 42 min
- half-life ([2]; microsomes): 46 min
- IC50 [3]: 4.3 nM
- half-life ([4]; microsomes): 149 min

Structure (SMILES): Cc1c(C(=O)Nc2ccnc(Cl)n2)nn(C)c1-c1ccc(F)cc1
- Activity (Mus musculus): 31.2%
- half-life ([1]; liver microsomes): > 300 min
- half-life ([2]; liver microsomes): > 300 min
- IC50 [3]: 7.1 nM
- half-life ([4]; liver microsomes): > 300 min

Structure (SMILES): Cc1csc(NC(=O)c2nn(C)c(-c3ccc(F)cc3)c2C)n1
- Activity (Mus musculus): 32.8%
- half-life ([1]; microsomes): 45 min
- half-life ([2]; microsomes): 122 min
- IC50 [3]: 16.4 nM
- half-life ([4]; microsomes): 61 min

Structure (SMILES): Cc1cccc(NC(=O)c2nc(C)n(-c3ccc(F)cc3)c2C)n1
- Activity (Mus musculus): 52.1%
- half-life ([1]; microsomes): 18 min
- half-life ([2]; microsomes): 44 min
- IC50 [3]: 13 nM
- half-life ([4]; microsomes): 106 min

Structure (SMILES): Cc1cccc(NC(=O)c2nn(C)c(-c3ccncc3)c2C)n1
- half-life ([1]; microsomes): 8 min
- half-life ([2]; microsomes): 42 min
- IC50 [3]: 71 nM
- half-life ([4]; microsomes): 37 min

Structure (SMILES): Cc1cccc(NC(=O)c2nn(C)c3ccccc23)n1
- IC50 [3]: > 1000 nM

Structure (SMILES): Cc1nc(C(=O)Nc2cccc(C#N)n2)c(C)n1-c1ccc(F)cc1
- IC50 [3]: 77 nM

Structure (SMILES): Cc1c(C(=O)Nc2cccc(C(F)(F)F)n2)nn(C)c1-c1ccc(F)cc1
- half-life ([1]; liver microsomes): 98 min
- half-life ([2]; liver microsomes): 269 min
- IC50 [3]: 130 nM
- half-life ([4]; liver microsomes): 58 min

Structure (SMILES): Cc1c(C(=O)Nc2cccc(Cl)n2)nn(C)c1-c1ccc(F)cc1
- Activity (Mus musculus): 12.6%
- half-life ([1]; liver microsomes): 116 min
- half-life ([2]; liver microsomes): 115 min
- IC50 [3]: 16.4 nM
- half-life ([4]; liver microsomes): 108 min

Structure (SMILES): O=C(Nc1cccc(Cl)c1)c1noc2c1CCC2
- IC50 [3]: 63 nM

Structure (SMILES): Cc1cccc(NC(=O)c2nn(C)c(-c3ccc(C(F)(F)F)cc3)c2C)n1
- Activity (Mus musculus): 18.5%
- half-life ([1]; liver microsomes): 194 min
- half-life ([2]; liver microsomes): > 300 min
- IC50 [3]: 38 nM
- half-life ([4]; liver microsomes): > 300 min

Structure (SMILES): Cc1cccc(NC(=O)c2nn(C)c(-c3cc(F)cc(F)c3)c2C)n1
- half-life ([1]; liver microsomes): 18 min
- half-life ([2]; liver microsomes): 32 min
- IC50 [3]: 5.3 nM
- half-life ([4]; liver microsomes): 64 min

Structure (SMILES): Cc1c(C(=O)Nc2ccnc(F)c2)nn(C)c1-c1ccc(F)cc1
- Activity (Mus musculus): 15.5%
- half-life ([1]; liver microsomes): > 300 min
- half-life ([2]; liver microsomes): > 300 min
- IC50 [3]: 41.6 nM
- half-life ([4]; liver microsomes): 114 min

Structure (SMILES): CCc1c(C(=O)Nc2cccc(C)n2)nn(C)c1-c1ccccc1
- IC50 [3]: 27 nM

Structure (SMILES): Cc1c(C(=O)Nc2ccc(Cl)cn2)nn(C)c1-c1ccc(F)cc1
- half-life ([1]; liver microsomes): 16 min
- half-life ([2]; liver microsomes): > 300 min
- IC50 [3]: 184 nM
- half-life ([4]; liver microsomes): 219 min

Structure (SMILES): Cc1nc(NC(=O)c2nn(C)c(-c3ccc(F)cc3)c2C)ccc1F
- half-life ([1]; microsomes): 99 min
- half-life ([2]; microsomes): 213 min
- IC50 [3]: 28 nM
- half-life ([4]; microsomes): 166 min

Structure (SMILES): Cc1nc(C(=O)Nc2cccc(C(F)(F)F)n2)c(C)n1-c1ccc(F)cc1
- half-life ([1]; liver microsomes): 158 min
- half-life ([2]; liver microsomes): 196 min
- IC50 [3]: 173 nM
- half-life ([4]; liver microsomes): 72 min

Structure (SMILES): Cc1cccc(NC(=O)c2nn(C)c(-c3ccc(Cl)c(Cl)c3)c2C)n1
- Activity (Mus musculus): 45.8%
- half-life ([1]; liver microsomes): 195 min
- half-life ([2]; liver microsomes): 107 min
- IC50 [3]: 2.3 nM
- half-life ([4]; liver microsomes): 148 min

Structure (SMILES): Cc1cccc(NC(=O)c2nn(C)c(-c3ccc(F)cc3F)c2C)n1
- Activity (Mus musculus): 25.7%
- half-life ([1]; liver microsomes): 38 min
- half-life ([2]; liver microsomes): 67 min
- IC50 [3]: 3.7 nM
- half-life ([4]; liver microsomes): 76 min

Structure (SMILES): Cc1c(C(=O)Nc2ccncc2)nn(C)c1-c1ccc(F)cc1
- IC50 [3]: 301 nM

Structure (SMILES): Cc1cccc(NC(=O)c2nn(C)c(-c3ccc(Cl)cc3)c2C)n1
- Activity (Mus musculus): 51.4%
- IC50 [3]: 3.8 nM

Structure (SMILES): Cc1ccc(-c2c(C)c(C(=O)Nc3cccc(C)n3)nn2C)cc1
- Activity (Mus musculus): 30.8%
- IC50 [3]: 5.3 nM

Structure (SMILES): Cc1cccc(NC(=O)c2nc(C)n(-c3ccc(Cl)cc3)c2C)n1
- half-life ([1]; microsomes): 81 min
- half-life ([2]; microsomes): 54 min
- IC50 [3]: 17.1 nM
- half-life ([4]; microsomes): 59 min

Structure (SMILES): Cc1cccc(NC(=O)c2nn(C)c(C3CCCCC3)c2C)n1
- half-life ([1]; liver microsomes): 28 min
- half-life ([2]; liver microsomes): 83 min
- IC50 [3]: 25 nM
- half-life ([4]; liver microsomes): 8 min
